Ends that are not written are not given here.
Assays:
[1] = Pharmacokinetic study after tail vein injection; type: in vivo; details: Kunming mice, 5 mg/kg, HPLC, n = 6
Method in brief: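 Kunming mice ([…], 18–22 g) were randomised into groups of six and given 5 mg/kg by tail-vein injection, either as free peptide or as the peptide-equivalent dose in exosome-SPION form. At intervals, 20 μL of tail-vein blood was taken with heparinised micropipettes and mixed into 1 mL PBS. Samples were centrifuged at 10,000 rpm for 10 min, and peptide in the supernatant was quantified by C18 HPLC.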

[2] = In vitro release from exosome-SPION; type: physicochemical; details: PBS, 37 °C, fitted with OriginPro 2021
Method in brief: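 Test peptide loaded in SPION-decorated exosomes was placed in a dialysis bag (MWCO 80 kD) and incubated at 37 °C in PBS. Samples were withdrawn at selected intervals and peptide was quantified by reverse-phase HPLC on a C18 column. Percent release was calculated as (concentration in PBS × PBS volume) / (concentration in mother liquor × mother liquor volume) × 100%.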

MIN-6 cells = assay: Insulin secretion of MIN-6 cells; type: cell-based; details: 100 nmol/L, 1 h, 8.3 mmol/L GLC and 0.8 mmol/L palmitic acid, MF density 1 T for /MF groups, n = 6

Substance: HSDAVFTDNYTRLRKQVAAKKYLQSIKNKRY-NH2 (C-terminus assumed) [BAY 55-9837]
- time after injection at which it could not be detected in plasma [1]: 110 min
- first-order fitted release equation y = a × (1 – exp(−b × x)): a [2]: 53.92
- insulin secretion compared to the model group (MIN-6 cells): significantly enhance insulin secretion

Source: paper PMC12034843 (Drug Design, Development and Therapy, 2025)
